Reference: paper PMC4530630 (Molecular cell, 2015)

Experiments:
[1] = test system: PC3 human prostate cells stably expressing GFP-LC3; assay: GFP-LC3 puncta high-throughput microscopy in PC3 cells; format: cell-based; settings: 1 μM for 4 hours, control siRNA cells
Procedure, shortened: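 GFP-LC3 PC3 cells were used for a focused RNAi screen of kinases. 48 hours after siRNA transfection, cells received 1 μM of the catalytic mTOR inhibitors AZD8055 or INK128 for 4 hours. GFP-LC3 puncta were then imaged, with nuclei counterstained by DAPI. Results were reported as mean puncta number with standard deviation for each siRNA and drug treatment.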

[2] = test system: panel of 456 purified human kinases; assay: DiscoveRx KINOMEscan competition-binding assay; settings: tested at 10 μM
[3] = test system: A549 human lung cancer cells; assay: PE-AnnexinV FACS apoptosis in A549 cells; format: cell-based
Procedure, shortened: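 A549 human lung cancer cells received AZD8055 (1 μM) or DMSO together with increasing doses of test compound for 72 hours. Cells were then collected, stained with PE-AnnexinV and quantified by FACS. Read-out was the percentage of AnnexinV-positive cells, taken as cells actively undergoing apoptosis.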

[4] = test system: A549 cells; assay: Cyto-ID autophagy dye imaging in A549 cells; format: cell-based, human; settings: 5 μM 6965 for 2 hours, then 4 μM AZD8055 for 24 hours
Procedure, shortened: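 A549 cells were pretreated with or without test compound (5 μM) for 2 hours, then exposed to the catalytic mTOR inhibitor AZD8055 (4 μM) for 24 hours. Autophagic vacuoles were stained with the Cyto-ID autophagy detection kit and nuclei with DAPI. Read-out was immunofluorescence imaging.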

[5] = test system: endogenous FAK, AMPK, mTOR, Akt, or Erk signaling; assay: immunoblot of endogenous growth pathway signaling in wild-type MEFs; format: cell-based, mouse; settings: 10 μM
Procedure, shortened: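 Wild-type and Ulk1/Ulk2 double-knockout MEFs were given fresh DMEM with 10% FBS containing 1 μM INK128, 1 μM AZD8055 or DMSO, or EBSS starvation medium, with or without 10 μM test compound. Endogenous signaling was assessed by immunoblotting. Endogenous ULK1 activity was monitored with a phospho-specific antibody to Atg13 Ser318.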

Row | SMILES | induction in GFP-LC3 puncta formation [1] [fold] | number of kinases inhibited >95% [2] | apoptotic (AnnexinV-positive) cells ([3]; 5 μM 6965 in the absence of AZD8055, 72 hours) [%] | effect on AZD8055-induced autophagy (Cyto-ID dye accumulation) [4] | effect on endogenous FAK, AMPK, mTOR, Akt, or Erk signaling [5] | apoptotic (AnnexinV-positive) cells ([3]; AZD8055 (1 μM) alone, 72 hours) [%]
1 | CC(C)n1nc(-c2ccc3oc(N)nc3c2)c2c(N)ncnc21 [INK128] | 2 |  |  |  |  | 
2 | CNC(=O)c1ccccc1Oc1nc(Nc2cc(OC)c(OC)c(OC)c2)ncc1Br [SBI-0206965] |  | 10 out of 456 | 10 | strongly suppressed | did not impair | 
3 | COc1ccc(-c2ccc3c(N4CCOC[C@@H]4C)nc(N4CCOC[C@@H]4C)nc3n2)cc1CO [AZD8055, reference compound] | 2 |  |  |  |  | 7
